Ecoli rRNA inh: reduced GFP signal of wild-type E. coli, primary screen, bacterial rRNA inhibitor project, GFP/RFP fluorescence, OD600, single point | E. coli WT GFP vs humanized-ribosome RFP mutants, 24 h; stronger effect = lower value; DMSO median 0, no signal -100 | GFP signal change (wild-type ribosome), % (concentration not given with the values) | 350,000 compounds, 1.6% hits | AID 720706, 2013;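 active = significant combined selectivity score with lowered wild-type GFP, culture density cut under 30%, mutant RFP and density less affected; inactive = any of these conditions unmet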
PglD DTNB: C. jejuni PglD acetyltransferase inhibitors, primary screen, biochemical, DTNB colorimetric, single point | UDP-N-acetylbacillosamine N-acetyltransferase PglD (Campylobacter jejuni) | purified PglD enzyme, DTNB colorimetric CoA detection | inhibition, % at 12.5 µM | 360,000 compounds, 0.098% hits | AID 602405, 2012; in the data active = inhibition above about 16%, passing the limit was not always enough
FN deposit inh: inhibitors of fibronectin matrix deposition, primary screen, AH1F cells, Alexa488-fibronectin fluorescence, plate reader | AH1F fibroblasts, overnight | inhibition, % at 12.6 µM | 350,000 compounds, 0.086% hits | AID 743247, 2014;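 active = mean inhibition across replicates of 30% or more, regardless of how many single replicates reach that level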
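Schedule: 1 h cell adhesion before compound, then overnight fibronectin incubation; test system: AH1F fibroblast monolayer depositing Alexa488-labelled fibronectin into matrix; quantity: 10000 AH1F cells per well; probe or stimulus: fluorescent fibronectin at 24 nM final; signal: fluorescence, ex 485 nm, em 525 nm; evaluation: percent inhibition as loss of matrix-bound fibronectin fluorescence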
DENV2 CPE: inhibitors of DENV2 cytopathic effect, primary screen, cell-based, plate reader, single concentration; DENV2-infected cells, cytopathic effect rescue; CPE inhibition, % at 9.99 µM; 350,000 compounds, 1.7% hits; AID 651640, 2012; in the data active = CPE inhibition above about 20%, passing the limit was not always enough; tested in BHK-21 cells
PGC1a acetyl inh: inhibitors of PGC1a acetylation signal, primary screen, cell-based, U2OS, AlphaScreen, inhibitor mode | AlphaScreen anti-acetyl-lysine; with virally co-expressed GCN5 acetyltransferase | 350,000 compounds, 0.17% hits | inhibition, % at 15.6 µM | AID 651687, 2012;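 active = every replicate shows inhibition of at least 40%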
Env fusion inh: inhibitors of HIV-1 Env-driven cell-cell fusion, primary screen, HeLa-JRFL effector, CEM21 target cells, luciferase; 360,000 compounds, 1.1% hits; inhibition, % at 12.3 µM;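 active = mean replicate inhibition score of at least 50 and every replicate individually at or above 50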
Numbers stand for hits; i = inactive; ? = inconclusive; nt = no result shown; [ ] = dose if it differs, or a comment. Most compounds without a hit are left out; they make up all but 3.5% or so of the library.

SMILES | Ecoli rRNA inh | PglD DTNB | FN deposit inh | DENV2 CPE | PGC1a acetyl inh | Env fusion inh
O=C(C[C@@H]1CC[C@@H](NC(=O)Nc2cc(F)ccc2F)[C@H](CO)O1)NCc1ccncn1 | i | i | i | i | i | i
Cc1nn(C)cc1NC(=O)C[C@@H]1CC[C@@H]2[C@@H](COc3ccc(NC(=O)C4CCC4)cc3C(=O)N2C)O1 | -15.6 | nt | i | nt | i | i
CCOc1ccc(N(C)S(=O)(=O)c2cc(-c3cc(C)no3)ccc2OC)cc1 | -37 | i | i | i | i | i
CC(=O)C1=C(c2ccccc2)OC(N)=C(C#N)C1c1ccccc1C (stereo not given) | -33.4 | nt | i | i | nt | i
CCN(CC)S(=O)(=O)c1ccc2[nH]c(=O)cc(C(=O)Nc3ccccc3N3CCCC3)c2c1 | i | i | i | i | nt | i
O=C(/C=C/c1ccccc1)NC(NC(=S)Nc1ccc(Cl)cc1)C(Cl)(Cl)Cl (stereo not given) | nt | i | i | nt | i | 61.3
CN1C(=O)c2cc(NC(=O)c3cccc(C(F)(F)F)c3)ccc2OC[C@@H]2O[C@@H](CC(=O)NCCN3CCCC3)CC[C@@H]21 | i | i | i | i | i | nt
CN(C[C@H]1[C@@H](c2ccc(C3=CCCC3)cc2)[C@@H](CO)N1CCC(F)(F)F)S(C)(=O)=O | i | nt | i | i | nt | nt
COc1ccccc1CNC(=O)C(=O)Nc1ccc(C(=O)N2CCC(C)CC2)cc1 | i | i | i | 65 | i | i
C[C@H]1CCCCO[C@@H](CN(C)C(=O)Nc2ccc(C(F)(F)F)cc2)[C@@H](C)CN([C@@H](C)CO)C(=O)c2cc(NC(=O)c3ccccc3)ccc2O1 | i | i | nt | i | nt | i
CC(C)(O)C#Cc1ccc([C@@H]2[C@@H](CO)N3CCCCN(C(=O)c4ccc(F)cc4)C[C@@H]23)cc1 | i | i | nt | 83 | i | nt
Cc1c(Cl)cccc1NC(=S)C(=C([O-])c1ccc(Cl)s1)[n+]1ccccc1 | -11 | nt | i | ? | nt | i
O=C(N[C@@H]1CC[C@H](CCn2cc(Cc3ccccc3)nn2)O[C@@H]1CO)c1ccccn1 | i | i | i | i | i | i
Cc1ccc(S(=O)(=O)Nc2ccc3c(c2)C(=O)N([C@@H](C)CO)C[C@H](C)[C@H](CN(C)Cc2ccccc2)OCCCC[C@@H](C)O3)cc1 | i | i | i | i | i | i
COCCNC(=S)N(C)[C@H]1C[C@H]2c3[nH]c4cccc(-c5ccccc5)c4c3CCN2C(=O)[C@H]1[C@H](C)O | i | nt | i | i | nt | 59
CCCNC(=O)/C(=C/c1cn(S(=O)(=O)N(C)C)c2ccccc12)NC(=O)c1ccc(OC)cc1 | -25.6 | nt | nt | i | i | i
CC1(C)OC(=O)C2=C(C[C@@H](C3CCCC3)O[C@H]2CCc2cccc(Cl)c2)O1 | i | nt | i | i | nt | i
O=C(/C=C/c1cccc([N+](=O)[O-])c1)c1ccc([N+](=O)[O-])o1 | i | i | i | ? | nt | 56
O=[N+]([O-])c1ccc(C(O)CC(O)CSc2nc(-c3ccccc3)c(-c3ccccc3)o2)cc1 (stereo not given) | nt | i | nt | i | i | i
COC(=O)c1cc(S(=O)(=O)N(C)C2CCCCC2)oc1C | -26.6 | i | i | i | i | i
CN1C(=O)c2cc(NC(=O)c3cccc(Cl)c3)ccc2OC[C@@H]2O[C@H](CC(=O)NC3CCCCC3)CC[C@@H]21 | i | i | i | i | i | 57[16.7 µM]
O=C(Cc1coc2cc(O)ccc12)N1CCN(S(=O)(=O)c2ccc(Br)cc2)CC1 | -20 | i | i | i | i | i
COc1ccccc1CNC(=O)CSCc1cnn(-c2ccccc2)c1-n1cccc1 | nt | i | i | nt | i | i
CC(C)(C)n1nnnc1C(c1ccc(F)cc1)N(Cc1ccc(F)cc1)Cc1ccco1 (stereo not given) | nt | i | i | nt | i | 124.2
Cn1ncc(Br)c1C(=O)NC1C2CC3CC(C2)CC1C3 (stereo not given) | -30.3 | nt | i | i | nt | i
SMILES | Ecoli rRNA inh | PglD DTNB | FN deposit inh | DENV2 CPE | PGC1a acetyl inh | Env fusion inh
CCOc1ccc2nc(NC(=O)CSc3ccc(Cl)cc3)sc2c1 | nt | nt | i | nt | nt | i
Cc1cc(/C=N/n2cnnc2)c(C)n1-c1ccc(OCc2ccccc2F)cc1 | -43 | i | nt | i | i | nt
O=C(C[C@H]1CC[C@H]2[C@@H](COC[C@H](O)CN2C(=O)c2cccnc2)O1)NCc1ccc(-c2ccccc2)cc1 | i | i | i | 22 | i | nt
Cc1cc(C(=O)CSc2nnc3ccccn23)c(C)n1-c1ccccc1 | nt | nt | i | nt | nt | 60.6
COc1cccc(C#Cc2cnc3c(c2)C(=O)N([C@H](C)CO)C[C@H](C)[C@@H](CN(C)C(C)=O)O3)c1 | i | i | i | 24 | i | i
O=C1C(Cl)=C(Nc2ccc3cn[nH]c3c2)C(=O)c2ccccc21 | i | i | 71 | i | 55 | i
Cn1cnc(S(=O)(=O)N[C@H]2CC[C@@H](CC(=O)N3CCN(c4ccccc4)CC3)O[C@H]2CO)c1 | i | i | i | i | i | i
CCN(CC(=O)NC(=O)NCc1ccccc1)Cc1ccccc1 | -23.4 | i | nt | i | i | i
Cc1ccc(-c2cnc3c(c2)C(=O)N([C@@H](C)CO)C[C@@H](C)[C@H](CN(C)C(=O)Cc2ccccc2)O3)cc1 | i | i | nt | i | i | i
O=C(NCC[C@H]1CC[C@H](NC(=O)c2cnccn2)[C@@H](CO)O1)Nc1ccc(F)cc1 | i | i | i | 22 | i | i
C[C@@H]1CN([C@@H](C)CO)C(=O)c2cc(-c3cccc(F)c3)cnc2O[C@@H]1CN(C)C(=O)Nc1cc(F)ccc1F | i | i | i | 26 | i | i
OC[C@@H]1CC[C@@H]2O[C@H](CCc3ccc(C#Cc4ccccc4)cc3)[C@H](n3cc(-c4ccccc4)nn3)C[C@@H]2O1 | nt | nt | nt | i | nt | nt
O=C1C[C@@H](c2ccc(O)cc2)Oc2cc(O)cc(O)c21 | i | i | i | 102.8 | i | i
O=C(N[C@@H]1CC[C@H](CC(=O)N2CCc3ccccc3C2)O[C@H]1CO)C1CC1 | i | i | i | i | i | i
C[C@H](CO)N1C[C@H](C)[C@@H](CN(C)C(=O)Cc2ccccc2)OCCCC[C@H](C)Oc2ccc(NC(=O)c3ccncc3)cc2C1=O | i | i | nt | i | i | i
CC(C)NC(=O)N(C)C[C@H]1OCCCC[C@@H](C)Oc2ccc(NC(=O)c3ccccc3)cc2C(=O)N([C@H](C)CO)C[C@@H]1C | i | i | nt | i | i | i
